From PubChem
MrgX1 ag: agonists of human MrgX1 receptor; MrgX1-HEK293 cells, Fluo-4 calcium fluorescence, agonist mode; hits give high values; B-score at 10 µM; 0.44% of 310,000 active; AID 588627;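 active means calcium response B-score plate-corrected fluorescence ratio at least 3 library SD, with starting fluorescence B-score inside 5 SD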
Target sequence (Q96LB2 whole entry, looked up): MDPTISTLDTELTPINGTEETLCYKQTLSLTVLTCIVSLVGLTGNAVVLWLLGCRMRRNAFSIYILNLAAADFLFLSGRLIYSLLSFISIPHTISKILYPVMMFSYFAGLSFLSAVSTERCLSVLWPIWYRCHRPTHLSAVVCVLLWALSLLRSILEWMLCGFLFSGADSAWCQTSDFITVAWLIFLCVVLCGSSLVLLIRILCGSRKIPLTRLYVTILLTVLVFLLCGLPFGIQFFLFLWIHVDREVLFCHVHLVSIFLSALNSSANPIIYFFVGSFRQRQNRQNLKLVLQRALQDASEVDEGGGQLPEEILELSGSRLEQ
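Assay system: MrgX1-expressing HEK293 cells / Amount: fifteen thousand cells per well / Doses: test compound in the initial addition of three / Timing: cells plated overnight, dye loaded 0.5 h 37 °C, 0.5 h room temperature / Technique: kinetic calcium dye fluorescence, Fluo-4 NW / Control set: positive and negative controls per plate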
MrgX1 antag: antagonists of human MrgX1 receptor; AID 588676; MRGX1-HEK293 calcium flux, Fluo-4, BAM8-22 antagonism; hits give low values; 1.3% of 310,000 active; B-score at 10 µM;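 active means calcium-response B-score plate-corrected more than 3 library SD below zero, starting fluorescence within 5 deviations, no agonist response on first addition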;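 further: peak minus trough fluorescence over baseline after final BAM8-22 challenge near maximal dose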
RGS4 inh: inhibitors of human RGS4; 0.45% of 310,000 active; P49798; AID 463165; HEK293 M3R/RGS4 inducible, Fluo-4 calcium flux; hits give high values; triggered by carbachol at its EC20; B-score at 10 µM;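 active means B-score, a plate-corrected calcium signal, over three deviations above library mean, with baseline fluorescence within five deviations of library mean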;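 further: RGS4 expression induced by doxycycline in cells with stable M3 receptor; B-score is computed from the integrated fluorescence ratio over baseline after carbachol; higher B-score means a larger calcium signal and so more RGS4 inhibition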
Target sequence (P49798 whole entry, looked up): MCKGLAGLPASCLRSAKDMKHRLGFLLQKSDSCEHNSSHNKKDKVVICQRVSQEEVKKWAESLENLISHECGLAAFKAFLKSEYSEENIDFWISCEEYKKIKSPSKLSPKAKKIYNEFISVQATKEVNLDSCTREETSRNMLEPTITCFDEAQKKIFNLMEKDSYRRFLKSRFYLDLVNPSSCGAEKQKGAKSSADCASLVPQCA
MrgX1 allo act: allosterically activates human MrgX1 receptor signaling; MrgX1-HEK293, Fluo-4 calcium flux, FDSS; hits give high values; B-score at 10 µM; 0.63% of 310,000 active;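 active means plate-corrected calcium response at least 3 library SD above typical, normal starting fluorescence, not activating the receptor alone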;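 further: compound read alongside a low EC10 to EC30 dose of BAM8-22 agonist; peak minus trough fluorescence over baseline measured at the second addition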
RGS4 act: RGS4 potentiation or activation | AID 463111 | B-score at 10 µM | HEK293 M3R/inducible RGS4, carbachol calcium flux Fluo4; hits give low values | 0.92% of 310,000 active;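 active means B-score of the integrated calcium signal more than 4 SD below the library mean, with starting fluorescence not abnormally high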;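 further: negative B-score means reduced calcium response which marks RGS4 activation or potentiation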
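test system = M3R-expressing HEK293 line, RGS4 induced by doxycycline | probe or stimulus = carbachol at ECmax as muscarinic agonist stimulus | timing = dye loading 30 min 37 °C, buffer rest 30 min RT | signal = calcium dye Fluo4 fluorescence | evaluation = B score from integrated fluorescence ratio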
MrgX1 ag reconf: reconfirmed activator of human MrgX1 receptor signaling. MrgX1-HEK293, Fluo-4 calcium fluorescence, FDSS. activation, % at 10 µM. shares compounds with MrgX1 ag. 78% of 600 active. AID 602412;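 active means calcium signal rise, corrected for plate position, at least 3 library SD high, with starting brightness within 5 such deviations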
HEK293 Ca flux: counter-screen for MrgX1 antagonists: effect in parental HEK293 cells. shares compounds with MrgX1 antag. fluorescence ratio F(max-min)/F0 at 10 µM. Fluo-4 calcium fluorescence, FDSS. 2% of 4,000 active. AID 624111;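 active means duplicate-averaged calcium fluorescence ratio at least three times the standard deviation of buffer wells, a nonspecific response in parental cells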
HEK293 Ca counter: MrgX1 allosteric activator counter-screen hit in parental HEK293 cells. parental HEK293 calcium flux, Fluo-4 fluorescence ratio; hits give high values. 0.4% of 4,000 active. fluorescence ratio F(max-min)/F0 at 10 µM. shares compounds with MrgX1 antag;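 active means calcium fluorescence ratio, averaged over duplicates, at least 3 SD of the buffer-well ratio, meaning a nonspecific response in receptor-free cells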;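 further: untransfected parental HEK293 lacking MrgX1 used as counterscreen for MrgX1 allosteric activators; fluorescence change taken during the second addition on a kinetic imager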
HEK293 Ca cntr2: activity in parental HEK293 cells lacking MrgX1 receptor. shares compounds with MrgX1 antag. Fluo-4 calcium fluorescence (FDSS); hits give high values. fluorescence ratio F(max-min)/F0 at 10 µM. 8.7% of 4,000 active. AID 624115;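 active means calcium fluorescence ratio at least three times the spread of buffer wells, meaning a non-specific response in parental cells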
A number is an active result; . = inactive; / = no result shown. Hits are enriched below; roughly 3.5% of the tested compounds scored in any of these assays.

SMILES | MrgX1 ag | MrgX1 antag | RGS4 inh | MrgX1 allo act | RGS4 act | MrgX1 ag reconf | HEK293 Ca flux | HEK293 Ca counter | HEK293 Ca cntr2
Cc1ccc(Sc2cc(C)nc(-c3ccccn3)n2)cc1 | 31.3 | . | . | . | . | 209.5% | . | . | .
Cn1c(=O)c(C(=O)NNC(=O)c2ccccc2F)c(O)c2ccccc21 | 65 | . | . | . | . | 405% | . | . | 71
CCn1c(=O)c2c(nc(SCC(=O)N3CCCC(C)C3)n2C)n(C)c1=O (stereo not given) | . | . | . | . | . | / | / | / | /
CCOC(=O)c1[nH]c(C)c(C(=O)N2CCCC(Nc3ccc(C)c(C)c3)C2)c1C (stereo not given) | . | . | . | . | . | / | / | / | /
Cc1cc(N2CCC(C)CC2)nc(NCc2ccccc2)n1 | 45.7 | . | . | . | -7.02 | 148.2% | . | . | .
CC(=O)[C@@]1(O)CC[C@H]2[C@@H]3CCC4=CC(=O)CC[C@]4(C)[C@H]3[C@@H](O)C[C@@]21C | 48 | . | . | . | . | . | . | . | .
CCOC(=O)Cc1csc(N/C(=N/S(=O)(=O)c2ccc(F)cc2F)c2ccccc2)n1 | 30 | . | . | . | . | 182% | . | . | .
Cc1cccc(NC(=O)CSc2nc3ccccc3o2)c1 | . | . | . | . | . | / | / | / | /
Nc1ccc2c(c1)C(=O)c1ccccc1-2 | . | . | . | . | . | / | / | / | /
Cc1ccc(CNc2ccc3c(c2)ncn3C(C)C)cc1 | 33 | . | . | . | . | 352% | . | . | 80
CC(C)c1[nH]nc2c1C(c1ccco1)C(C#N)=C(N)O2 (stereo not given) | 27 | . | . | . | . | . | . | . | .
COc1cccc(C2(O)CCN(C(=O)Cc3cccnc3)CC2)c1 | . | . | . | . | . | / | / | / | /
CCOC(=O)c1cc2sccc2n1Cc1ccccc1 | . | . | . | . | . | / | / | / | /
Cc1nc(-c2ccc(F)cc2)c(CC(=O)N2CCN(S(=O)(=O)c3cccc(F)c3)CC2)s1 | . | . | . | . | . | / | / | / | /
Cc1ccc(S(=O)(=O)NN2C(=O)/C(=C\c3ccc(Cl)cc3)SC2=S)cc1 | . | . | . | . | . | / | / | / | /
O=[N+]([O-])c1ccc(Nc2nc(NCCO)nc(N3CCCC3)n2)cc1 | . | . | . | . | . | / | / | / | /
O=C(c1cc(-c2ccc(Cl)cc2Cl)on1)N1CCCC1 | . | . | . | . | . | / | / | / | /
Cc1ccc(SCc2[nH]nc3c2C(c2ccco2)C(C#N)=C(N)O3)cc1 (stereo not given) | 40 | . | . | . | . | 161% | . | . | .
CCNC(=O)CC1C(=O)N(CC)C(=S)N1NC(=O)c1cccnc1 (stereo not given) | . | . | . | . | . | / | / | / | /
Cc1cc(C)c(OCCNC(=O)c2ccccc2Sc2ccccc2C#N)c(C)c1 | . | . | . | . | . | / | / | / | /
CCn1cnc2cc(NCc3ccc(Br)cc3)ccc21 | 34 | . | . | . | . | 197% | . | . | .
Cc1c(C(=O)N(C)C2CCCCC2)sc2ncnc(N3CCN(c4ccccc4F)CC3)c12 | . | . | . | . | . | / | / | / | /
Cc1ccc(NC(=O)c2cc3c(CO)cnc(C)c3oc2=Nc2cccc(C(N)=O)c2)cc1 | . | . | . | . | . | / | / | / | /
CCOC(=O)CSc1nc(-c2ccncc2)ccc1C#N | 29.5 | . | . | . | . | 149.8% | . | . | .
Cc1cccc(C)c1NC(=O)C(=O)NCCc1c[nH]c2ccccc12 | 41 | . | . | . | . | . | . | 49 | .
C[C@H]1CN=C(Nc2ccccc2)N1CC1CCCCC1 | . | . | . | . | . | / | / | / | /
CCn1c(=O)c(C(=O)NNC(=O)c2ccccc2Cl)c(O)c2ccccc21 | 105 | . | . | . | . | 322% | . | . | 78
O=C(c1ccc([N+](=O)[O-])cc1)N(Cc1ccc(Br)cc1)N1C(=O)CCCC1=O | 71 | . | . | . | . | 521% | . | . | 96
O=C1C(=O)N(Cc2cccs2)c2ccccc21 | 33 | . | . | . | . | 185% | . | . | .
